{"source": "ChEMBL document CHEMBL5357024", "about": "“MDM2 Antagonist Idasanutlin Reduces HDAC1/2 Abundance and Corepressor Partners but Not HDAC3” (ACS Med Chem Lett, 2024)", "type_in_all_cases": "cell-based", "key": {"[1]": {"molecular_target": "T1, Paired amphipathic helix protein Sin3a (Homo sapiens) (UniProt Q96ST3)", "T1 sequence (whole entry)": "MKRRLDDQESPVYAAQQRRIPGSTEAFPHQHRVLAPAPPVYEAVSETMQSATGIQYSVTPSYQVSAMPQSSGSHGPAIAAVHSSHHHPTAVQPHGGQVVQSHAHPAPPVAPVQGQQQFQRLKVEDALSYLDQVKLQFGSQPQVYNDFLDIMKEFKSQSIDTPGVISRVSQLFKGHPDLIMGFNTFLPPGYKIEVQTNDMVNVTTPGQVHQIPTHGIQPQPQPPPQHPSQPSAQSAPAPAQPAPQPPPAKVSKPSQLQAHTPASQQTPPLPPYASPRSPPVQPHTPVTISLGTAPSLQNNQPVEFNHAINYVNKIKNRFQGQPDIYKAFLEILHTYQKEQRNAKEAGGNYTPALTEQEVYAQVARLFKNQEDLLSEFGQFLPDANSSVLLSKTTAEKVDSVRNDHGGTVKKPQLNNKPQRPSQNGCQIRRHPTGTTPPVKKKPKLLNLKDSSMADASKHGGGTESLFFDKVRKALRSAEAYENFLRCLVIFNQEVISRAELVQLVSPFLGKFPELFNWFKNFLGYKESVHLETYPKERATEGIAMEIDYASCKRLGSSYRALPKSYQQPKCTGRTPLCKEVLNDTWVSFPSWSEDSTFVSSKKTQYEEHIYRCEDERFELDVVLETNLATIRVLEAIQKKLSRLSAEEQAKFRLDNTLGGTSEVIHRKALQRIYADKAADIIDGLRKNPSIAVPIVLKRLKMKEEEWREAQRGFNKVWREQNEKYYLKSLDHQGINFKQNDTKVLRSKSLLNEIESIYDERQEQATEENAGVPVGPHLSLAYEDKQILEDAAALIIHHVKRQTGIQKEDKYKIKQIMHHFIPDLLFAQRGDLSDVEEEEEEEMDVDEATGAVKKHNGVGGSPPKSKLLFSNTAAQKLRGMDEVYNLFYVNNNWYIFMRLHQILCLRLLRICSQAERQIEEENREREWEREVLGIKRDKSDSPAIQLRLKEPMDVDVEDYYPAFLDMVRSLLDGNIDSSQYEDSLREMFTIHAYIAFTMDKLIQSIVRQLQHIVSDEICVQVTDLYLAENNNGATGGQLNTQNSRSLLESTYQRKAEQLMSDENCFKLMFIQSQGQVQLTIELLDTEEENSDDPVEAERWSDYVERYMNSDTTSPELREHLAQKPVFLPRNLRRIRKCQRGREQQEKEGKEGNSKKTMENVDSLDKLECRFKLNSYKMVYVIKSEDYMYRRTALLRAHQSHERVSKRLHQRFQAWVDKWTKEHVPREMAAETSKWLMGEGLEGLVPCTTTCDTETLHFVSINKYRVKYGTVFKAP", "test": "Induction of SIN3A degradation in human HCT-116 cells assessed as reduction in SIN3A abundance by measuring remaining activity at 0.05 uM measured after 24 hrs by Western blot analysis (reference value: 100%)", "procedure,_shortened": "(§1)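 HCT116 cells seeded in six-well plates for 24 h, then exposed 24 h to compound (0.01–10 μM) or DMSO in fresh medium. Lysis in Tris-HCl/NaCl/NP-40/Triton X-100 with protease inhibitor. Bradford-normalised 30 μg protein per lane. Quantitative Western blot used specific HDAC1, HDAC2, HDAC3, LSD1 or Sin3a antibodies with IRDye secondaries. Abundance compared with DMSO, n = 2 replicates.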"}, "[2]": {"molecular_target": "T2, E3 ubiquitin-protein ligase Mdm2/Histone deacetylase 2 (Homo sapiens) (UniProt Q00987+Q92769)", "T2 sequence (Q00987 whole entry, looked up)": "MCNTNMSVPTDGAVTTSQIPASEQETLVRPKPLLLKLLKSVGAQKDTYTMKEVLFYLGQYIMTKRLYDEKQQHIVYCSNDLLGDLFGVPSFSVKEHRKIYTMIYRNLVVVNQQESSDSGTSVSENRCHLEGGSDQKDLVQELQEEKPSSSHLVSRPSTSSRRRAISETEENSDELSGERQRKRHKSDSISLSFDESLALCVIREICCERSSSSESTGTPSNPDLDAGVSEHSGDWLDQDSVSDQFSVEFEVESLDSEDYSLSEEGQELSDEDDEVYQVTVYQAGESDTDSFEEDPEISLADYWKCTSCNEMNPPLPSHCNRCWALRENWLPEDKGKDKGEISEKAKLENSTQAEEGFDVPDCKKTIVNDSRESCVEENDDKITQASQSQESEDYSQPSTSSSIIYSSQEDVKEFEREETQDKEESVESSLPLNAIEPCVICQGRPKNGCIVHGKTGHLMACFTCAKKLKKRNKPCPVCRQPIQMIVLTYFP", "T2 sequence (Q92769 whole entry, looked up)": "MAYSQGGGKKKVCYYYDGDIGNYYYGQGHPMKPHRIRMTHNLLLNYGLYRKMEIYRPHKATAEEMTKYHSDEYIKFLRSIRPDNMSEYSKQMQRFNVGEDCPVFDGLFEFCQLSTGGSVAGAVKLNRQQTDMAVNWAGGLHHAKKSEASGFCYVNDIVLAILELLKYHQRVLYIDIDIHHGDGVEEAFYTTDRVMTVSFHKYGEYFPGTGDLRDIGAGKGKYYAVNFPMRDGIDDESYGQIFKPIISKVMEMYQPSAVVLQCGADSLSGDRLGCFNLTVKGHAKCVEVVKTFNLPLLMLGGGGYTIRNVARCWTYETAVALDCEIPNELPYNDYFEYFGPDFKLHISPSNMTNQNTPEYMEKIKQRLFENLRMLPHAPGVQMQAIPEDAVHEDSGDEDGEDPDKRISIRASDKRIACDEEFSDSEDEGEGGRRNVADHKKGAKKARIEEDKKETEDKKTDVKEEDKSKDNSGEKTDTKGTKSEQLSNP", "test": "PROTAC activity at MDM2/HDAC2 in human HCT-116 cells assessed as decrease in HDAC2 abundance by measuring remaining activity at 0.025 uM measured after 24 hrs by Western blot analysis (reference value: 100%)", "procedure,_shortened": "as §1"}, "[3]": {"molecular_target": "T3, E3 ubiquitin-protein ligase Mdm2/Histone deacetylase 3 (Homo sapiens) (UniProt Q00987+O15379)", "T3 sequence (O15379 whole entry, looked up)": "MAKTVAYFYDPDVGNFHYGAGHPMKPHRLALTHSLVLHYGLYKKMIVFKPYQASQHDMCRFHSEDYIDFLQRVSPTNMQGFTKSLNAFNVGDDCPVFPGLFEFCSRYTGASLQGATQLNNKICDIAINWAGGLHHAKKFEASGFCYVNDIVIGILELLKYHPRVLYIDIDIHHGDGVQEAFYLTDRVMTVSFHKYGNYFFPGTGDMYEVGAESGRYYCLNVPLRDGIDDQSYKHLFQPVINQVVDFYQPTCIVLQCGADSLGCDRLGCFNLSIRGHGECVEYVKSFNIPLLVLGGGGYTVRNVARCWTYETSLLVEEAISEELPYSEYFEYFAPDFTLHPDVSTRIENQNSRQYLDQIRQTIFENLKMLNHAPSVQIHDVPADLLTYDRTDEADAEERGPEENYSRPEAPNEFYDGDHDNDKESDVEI", "T3 sequence (Q00987 whole entry, looked up)": "as the sequence (Q00987 whole entry, looked up) above", "test": "PROTAC activity at MDM2/HDAC3 in human HCT-116 cells assessed as reduction in HDAC3 abundance by measuring remaining activity at 0.1 uM measured after 24 hrs by Western blot analysis (reference value: 100%)", "procedure,_shortened": "(§2)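 HCT116 cells in DMEM with 10% FBS and glutamine/penicillin/streptomycin at 37 °C, 5% CO2. Seeded 4 × 10^5 cells/well, after 24 h treated 24 h with DMSO or compound in fresh medium. Lysed in Tris-HCl/NaCl/NP-40/Triton X-100 buffer with protease inhibitor, Bradford-quantified, 30 μg protein per lane. Quantitative Western blot with specific HDAC1/2/3 antibodies, IRDye secondaries, infrared imaging, versus DMSO. n = 2 replicates.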"}, "[4]": {"molecular_target": "T1, Paired amphipathic helix protein Sin3a (Homo sapiens)", "test": "Induction of SIN3A degradation in human HCT-116 cells assessed as reduction in SIN3A abundance by measuring remaining activity at 0.5 uM measured after 24 hrs by Western blot analysis (reference value: 100%)", "procedure,_shortened": "as §1"}, "[5]": {"molecular_target": "T2, E3 ubiquitin-protein ligase Mdm2/Histone deacetylase 2 (Homo sapiens)", "test": "PROTAC activity at MDM2/HDAC2 in human HCT-116 cells assessed as decrease in HDAC2 abundance by measuring remaining activity at 0.5 uM measured after 24 hrs by Western blot analysis (reference value: 100%)", "procedure,_shortened": "as §1"}, "[6]": {"molecular_target": "T1, Paired amphipathic helix protein Sin3a (Homo sapiens)", "test": "Induction of SIN3A degradation in human HCT-116 cells assessed as reduction in SIN3A abundance by measuring remaining activity at 2.5 uM measured after 24 hrs by Western blot analysis (reference value: 100%)", "procedure,_shortened": "as §1"}, "[7]": {"molecular_target": "T4, E3 ubiquitin-protein ligase Mdm2/Histone deacetylase 1 (Homo sapiens) (UniProt Q00987+Q13547)", "T4 sequence (Q00987 whole entry, looked up)": "as above", "T4 sequence (Q13547 whole entry, looked up)": "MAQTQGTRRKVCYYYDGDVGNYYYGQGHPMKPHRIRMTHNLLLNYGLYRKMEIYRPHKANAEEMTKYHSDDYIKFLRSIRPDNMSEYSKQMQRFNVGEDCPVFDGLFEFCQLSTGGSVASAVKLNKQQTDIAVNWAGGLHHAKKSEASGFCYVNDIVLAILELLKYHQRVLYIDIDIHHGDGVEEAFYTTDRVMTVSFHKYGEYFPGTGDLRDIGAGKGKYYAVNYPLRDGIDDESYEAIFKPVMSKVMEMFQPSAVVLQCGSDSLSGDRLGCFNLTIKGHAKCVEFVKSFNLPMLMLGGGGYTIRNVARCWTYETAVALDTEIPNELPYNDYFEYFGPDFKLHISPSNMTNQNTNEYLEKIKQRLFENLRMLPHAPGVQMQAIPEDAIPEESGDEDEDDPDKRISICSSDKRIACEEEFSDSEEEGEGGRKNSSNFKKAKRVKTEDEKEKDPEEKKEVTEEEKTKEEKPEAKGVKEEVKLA", "test": "PROTAC activity at MDM2/HDAC1 in human HCT-116 cells assessed as decrease in HDAC1 abundance by measuring remaining activity at 5 uM measured after 24 hrs by Western blot analysis (reference value: 100%)", "procedure,_shortened": "as §1"}, "[8]": {"molecular_target": "Lysine-specific histone demethylase 1A (Homo sapiens) (UniProt O60341)", "test": "Induction of LSD1 degradation in human HCT-116 cells assessed as reduction in LSD1 abundance by measuring remaining activity at 0.05 uM measured after 24 hrs by Western blot analysis (reference value: 100%)", "procedure,_shortened": "as §1"}, "[9]": {"molecular_target": "T4, E3 ubiquitin-protein ligase Mdm2/Histone deacetylase 1 (Homo sapiens)", "test": "PROTAC activity at MDM2/HDAC1 in human HCT-116 cells assessed as induction of HDAC1 degradation by Western blot analysis", "details": "dose 0.01-10 µM"}, "[10]": {"molecular_target": "T4, E3 ubiquitin-protein ligase Mdm2/Histone deacetylase 1 (Homo sapiens)", "test": "PROTAC activity at MDM2/HDAC1 in human HCT-116 cells assessed as decrease in HDAC1 abundance by measuring remaining activity at 0.5 uM measured after 24 hrs by Western blot analysis (reference value: 100%)", "procedure,_shortened": "as §1"}, "[11]": {"molecular_target": "Lysine-specific histone demethylase 1A (Homo sapiens) (UniProt O60341)", "test": "Induction of LSD1 degradation in human HCT-116 cells assessed as reduction in LSD1 abundance by measuring remaining activity at 0.25 uM measured after 24 hrs by Western blot analysis (reference value: 100%)", "procedure,_shortened": "as §1"}, "[12]": {"molecular_target": "T3, E3 ubiquitin-protein ligase Mdm2/Histone deacetylase 3 (Homo sapiens)", "test": "PROTAC activity at MDM2/HDAC3 in human HCT-116 cells assessed as reduction in HDAC3 abundance by measuring remaining activity at 5 uM measured after 24 hrs by Western blot analysis", "procedure,_shortened": "as §2"}}}
{"smiles": "COc1cc(C(=O)NCCOCCOCCOCCOCCC(=O)Nc2ccc(C(=O)Nc3ccccc3N)cc2)ccc1NC(=O)[C@@H]1N[C@@H](CC(C)(C)C)[C@](C#N)(c2ccc(Cl)cc2F)[C@H]1c1cccc(Cl)c1F", "values": [{"measurement": "Activity", "setting": "[1]", "result": 103, "unit": "%"}, {"measurement": "Activity", "setting": "[2]", "result": 96, "unit": "%"}, {"measurement": "Activity", "setting": "[3]", "result": 103, "unit": "%"}, {"measurement": "Activity", "setting": "[4]", "result": 79, "unit": "%"}, {"measurement": "Activity", "setting": "[5]", "result": 89, "unit": "%"}, {"measurement": "Activity", "setting": "[6]", "result": 57, "unit": "%"}, {"measurement": "Activity", "setting": "[7]", "result": 41, "unit": "%"}, {"measurement": "Activity", "setting": "[8]", "result": 95, "unit": "%"}, {"measurement": "Activity", "setting": "[9]", "result": "Dose-Dependent Effect"}, {"measurement": "Activity", "setting": "[10]", "result": 67, "unit": "%"}, {"measurement": "Activity", "setting": "[11]", "result": 95, "unit": "%"}, {"measurement": "Activity", "setting": "[12]", "result": 105, "unit": "%"}]}
